How the values were obtained:
Assay in all cases: HIF-1a and HIF-2a reporter inhibitors, SAR follow-up, cell-based, luminescence, MIAPaCa-2, 786-0, panel (AID 652011)
[1] = target: Endothelial PAS domain-containing protein 1 (Homo sapiens) (UniProt Q99814); settings: MIAPaCa-2/PANC HIF reporter, luciferase luminescence, desferoxamine, overnight; HIF2a PANC cells; mean of runs
In short: (§1)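 Probe or stimulus: desferoxamine stimulus; times: overnight seeding and compound exposure, 37 °C, 5% CO2, 10-min detection; signal: One-Glo luciferase luminescence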

[2] = tested on: HIF2a PANC; settings: MIAPaCa-2/PANC HIF reporter, luciferase luminescence, desferoxamine, overnight
In short: as §1

[3] = tested on: HIF1a; settings: MIAPaCa-2/PANC HIF reporter, luciferase luminescence, desferoxamine, overnight
In short: as §1

[4] = target: Hypoxia-inducible factor 1-alpha (Homo sapiens) (UniProt Q16665); settings: MIAPaCa-2/PANC HIF reporter, luciferase luminescence, desferoxamine, overnight; HIF1a; mean of runs
In short: as §1

[5] = run 1, individual run IC50, panel line
[6] = run 2, individual run IC50, panel line

Sequence of Endothelial PAS domain-containing protein 1 (Homo sapiens) (Q99814 whole entry, looked up, the tested form may be a part): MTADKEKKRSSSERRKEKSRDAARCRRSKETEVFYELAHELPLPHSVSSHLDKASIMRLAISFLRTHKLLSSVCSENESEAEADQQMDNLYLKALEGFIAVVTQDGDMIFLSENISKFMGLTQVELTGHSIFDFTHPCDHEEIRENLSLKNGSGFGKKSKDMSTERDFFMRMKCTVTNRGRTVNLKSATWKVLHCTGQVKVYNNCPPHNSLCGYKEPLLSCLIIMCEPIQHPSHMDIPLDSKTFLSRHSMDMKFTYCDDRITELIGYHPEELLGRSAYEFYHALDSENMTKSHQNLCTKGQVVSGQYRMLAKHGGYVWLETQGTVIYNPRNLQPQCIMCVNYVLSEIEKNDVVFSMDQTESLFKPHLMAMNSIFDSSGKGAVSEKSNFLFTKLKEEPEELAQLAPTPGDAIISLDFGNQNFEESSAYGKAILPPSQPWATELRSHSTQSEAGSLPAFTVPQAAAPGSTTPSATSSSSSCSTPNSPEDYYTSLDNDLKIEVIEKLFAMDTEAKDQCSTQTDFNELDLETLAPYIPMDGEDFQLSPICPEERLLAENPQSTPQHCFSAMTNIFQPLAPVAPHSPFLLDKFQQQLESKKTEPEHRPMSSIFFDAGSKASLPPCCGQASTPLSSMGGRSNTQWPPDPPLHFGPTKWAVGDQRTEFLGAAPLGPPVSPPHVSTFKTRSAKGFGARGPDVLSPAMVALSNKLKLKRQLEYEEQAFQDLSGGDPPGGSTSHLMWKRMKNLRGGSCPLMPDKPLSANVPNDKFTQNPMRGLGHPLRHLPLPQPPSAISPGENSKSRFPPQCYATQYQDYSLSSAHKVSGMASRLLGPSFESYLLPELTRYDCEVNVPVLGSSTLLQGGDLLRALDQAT
Sequence of Hypoxia-inducible factor 1-alpha (Homo sapiens) (Q16665 whole entry, looked up): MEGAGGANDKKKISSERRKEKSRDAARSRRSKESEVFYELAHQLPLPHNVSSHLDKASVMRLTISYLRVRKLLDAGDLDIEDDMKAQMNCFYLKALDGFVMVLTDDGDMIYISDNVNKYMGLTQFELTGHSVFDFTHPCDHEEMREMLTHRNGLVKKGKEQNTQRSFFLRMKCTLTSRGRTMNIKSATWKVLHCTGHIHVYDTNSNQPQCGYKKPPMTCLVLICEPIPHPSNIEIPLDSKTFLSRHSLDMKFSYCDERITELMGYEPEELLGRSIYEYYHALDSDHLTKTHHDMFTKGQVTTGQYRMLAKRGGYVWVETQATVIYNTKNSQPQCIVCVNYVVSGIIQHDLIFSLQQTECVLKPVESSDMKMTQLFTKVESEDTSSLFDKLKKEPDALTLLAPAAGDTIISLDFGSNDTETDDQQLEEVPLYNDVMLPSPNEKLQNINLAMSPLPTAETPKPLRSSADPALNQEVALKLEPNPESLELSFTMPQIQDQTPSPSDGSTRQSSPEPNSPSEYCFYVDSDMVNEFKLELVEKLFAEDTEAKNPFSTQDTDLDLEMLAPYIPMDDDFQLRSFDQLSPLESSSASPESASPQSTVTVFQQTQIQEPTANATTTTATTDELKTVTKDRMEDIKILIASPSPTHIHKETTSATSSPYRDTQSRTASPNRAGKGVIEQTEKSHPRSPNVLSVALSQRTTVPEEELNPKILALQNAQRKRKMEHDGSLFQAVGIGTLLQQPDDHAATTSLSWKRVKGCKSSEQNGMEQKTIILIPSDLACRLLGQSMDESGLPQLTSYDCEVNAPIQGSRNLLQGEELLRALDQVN

IC50 [1] | IC50 [2, 5] | IC50 [2, 6] | IC50 [3, 5] | IC50 [3, 6] | IC50 [4] | Structure (SMILES)
< 190 nM | < 190 nM | < 190 nM | 38100 nM | 28600 nM | 33400 nM | CC(C)(C)c1ccc(-c2noc(CCC(=O)Nc3cccnc3)n2)cc1
< 190 nM | < 190 nM | < 190 nM | > 99000 nM | 38000 nM | 38000 nM | CC(C)(C)c1ccc(-c2noc(CCC(=O)NC3CCCCC3)n2)cc1
< 190 nM | < 190 nM | < 190 nM | 9870 nM | 6700 nM | 8290 nM | CC(C)(C)c1ccc(-c2noc(CCC(=O)Nc3cccc([N+](=O)[O-])c3)n2)cc1
< 190 nM | < 190 nM | < 190 nM | > 99000 nM | < 190 nM | 49600 nM | CC(C)(C)c1ccc(-c2noc(CCC(=O)NC3CCCC3)n2)cc1
< 190 nM | < 190 nM | < 190 nM | > 99000 nM | 647 nM | 647 nM | COc1ccccc1NC(=O)CCc1nc(-c2ccc(C(C)(C)C)cc2)no1
< 190 nM | < 190 nM | < 190 nM | < 190 nM | < 190 nM | < 190 nM | CC(C)(C)c1ccc(-c2noc(CCC(=O)O)n2)cc1
< 190 nM | < 190 nM | < 190 nM | < 190 nM | 229 nM | 229 nM | COc1cccc(NC(=O)CCc2nc(-c3ccc(C(C)(C)C)cc3)no2)c1
5860 nM | 4440 nM | 7280 nM | 1170 nM | 1510 nM | 1340 nM | CCOc1ccc(-c2noc(CCC(=O)O)n2)cc1
< 190 nM | < 190 nM | < 190 nM | > 99000 nM | 973 nM | 973 nM | CCOc1ccccc1NC(=O)CCc1nc(-c2ccc(C(C)(C)C)cc2)no1
< 190 nM | < 190 nM | < 190 nM | < 1000 nM | < 190 nM | < 190 nM | COC(=O)CCc1nc(-c2ccc(C(C)(C)C)cc2)no1

Reference: PubChem BioAssay AID652011 (Sanford-Burnham Center for Chemical Genomics, 2013)
